Screens (PubChem BioAssay)
697 NFkB inh: lowers PMA/ionomycin-induced NF-kB signal in 697 B cells; inhibition, % at 4 µM; 697 B-cell NF-kB luciferase reporter, 16 h; 330,000 tested, 0.33% active; in the data active = inhibition above about 35%
NR2E3 ag-1: human photoreceptor-specific nuclear receptor agonism; Q9Y5X4; CHO-S Gal4-NCOR/VP16-NR2E3 two-hybrid, luciferase; inhibition of corepressor binding, % at 3.98 µM; 360,000 tested, 0.35% active;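 active = inhibition above the mean of all tested compounds plus 3 SD, cut at about 70% in these data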;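 note: 0% = DMSO with NR2E3 transfected cells and 100% = cells lacking NR2E3 construct; higher means lower luciferase signal from less NR2E3 corepressor binding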
Target sequence (Q9Y5X4 whole entry, looked up, the tested form may be a part): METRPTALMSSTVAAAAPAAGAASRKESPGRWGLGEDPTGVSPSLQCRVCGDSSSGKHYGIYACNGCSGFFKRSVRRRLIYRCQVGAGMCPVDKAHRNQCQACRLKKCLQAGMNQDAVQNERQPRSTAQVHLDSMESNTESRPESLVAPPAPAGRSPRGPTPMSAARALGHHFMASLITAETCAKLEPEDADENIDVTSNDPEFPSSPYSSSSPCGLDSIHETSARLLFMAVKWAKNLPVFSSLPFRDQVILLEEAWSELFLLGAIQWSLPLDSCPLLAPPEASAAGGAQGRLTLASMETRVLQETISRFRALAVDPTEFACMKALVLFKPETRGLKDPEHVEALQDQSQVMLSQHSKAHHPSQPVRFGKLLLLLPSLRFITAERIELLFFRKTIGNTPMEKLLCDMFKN
miR-122 sensor: inhibitors of miR-122 in Huh7 cells; Huh7 miR-122 Renilla luciferase sensor, 48 h; neutral wells = 0, positive control = 100; activation (reporter increase), % at 12.5 µM; 340,000 tested, 0.3% active;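 active = mean replicate activation score at least 90 and every replicate individually at or above 90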;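 note: higher luciferase means less miR-122 activity so hits act as miR-122 inhibitors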
Jurkat NFkB inh: lowers PMA/ionomycin-induced NF-kB signal in Jurkat cells; PMA/ionomycin-induced NF-kB luciferase reporter, luminescence; AID 435003; 330,000 tested, 0.53% active; inhibition, % at 4 µM; in the data active = inhibition above about 50%
NR2E3 ag-2: activates human photoreceptor nuclear receptor NR2E3; GST-NR2E3/biotin-RetCOR TR-FRET, 1536-well; inhibition of corepressor binding, % at 4.78 µM; 320,000 tested, 0.12% active; Q9Y5X4; AID 2300;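 active = percent inhibition above the cutoff of mean plus 3 SD of all tested compounds, set per screening campaign, cut at about 20% in these data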;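 note: 0% = DMSO wells and 100% = biotin wells as full block of FRET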
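Test system: GST-NR2E3 and biotin-RetCOR proteins | Quantity: 1.35 nM GST-tagged NR2E3 final | Medium: Tris pH 7.5 | Also added: 7 nM biotin-RetCOR | Dosing: Compound at 4.8 µM, single dose | Timing: 5 h at 4 °C | Detection: Time-resolved FRET | Read-out basis: Percent inhibition | Benchmarks: Biotin wells as high control, 0.6% DMSO wells as low control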
FGF22 binding: FGF22 (human) thermal shift binding; AID 651658; Q9HCT0; activity (Tm shift, normalised), % at 9.99 µM; 340,000 tested, 1.5% active; recombinant FGF22 thermal shift, SYPRO orange fluorescence; percent of sucrose octasulfate shift, DMSO zero;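 active = mean Tm shift, scaled 0 neutral to 100 positive control, at about 1.3% or above, every replicate too, limit read from the data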
Target sequence (Q9HCT0 whole entry, looked up): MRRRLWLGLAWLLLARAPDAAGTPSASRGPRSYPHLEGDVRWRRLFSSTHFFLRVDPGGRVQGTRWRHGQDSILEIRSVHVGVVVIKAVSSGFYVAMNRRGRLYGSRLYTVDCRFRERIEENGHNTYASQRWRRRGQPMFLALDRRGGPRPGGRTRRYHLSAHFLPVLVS
Numbers without * were called inactive; · = no result given; [ ] = remark or other dose. Only some compounds are listed: those with a hit (about 2.2% of all), similar ones and a draw of the others.

SMILES	697 NFkB inh	NR2E3 ag-1	miR-122 sensor	Jurkat NFkB inh	NR2E3 ag-2	FGF22 binding
O=S(Cc1ccc(Cl)cc1)CC(O)(c1ccccc1)c1ccccc1 (configuration not stated)	4.3	-20.5	146.7*	-1.1	3.9	·
CCn1c(CCNC(=O)c2ccc(OC)cc2)nnc1SCC(=O)Nc1ccccc1F	22.2	20.4	119.7*	14.2	2.5	-0.1
COc1ccc(NC(=O)Nc2ccc3c(c2)C(=O)N([C@@H](C)CO)C[C@H](C)[C@H](CN(C)C(=O)c2ccccc2)OCCCC[C@H](C)O3)cc1	·	·	2.7[16.7 µM]	·	·	1.4*
Cc1nc2nc(SCC(=O)O)nn2c(C)c1Cc1ccccc1Cl	11.7	-13.8	·	4.2	-2.2	43.2*
CCNC(=O)Nc1ccc2c(c1)C(=O)N(C)[C@@H]1CC[C@@H](CC(=O)NCc3ccccc3F)O[C@@H]1CO2	·	·	0.0[16.7 µM]	·	·	·
O=C(CCc1n[nH]c(=O)[nH]c1=O)Nc1cccc([N+](=O)[O-])c1	-18.9	18.6	·	-2.3	1.0	43.7*
Cc1ccccc1C(=O)NC(=S)Nc1ccc(Cc2ccncc2)cc1	-6.7	-19.6	-0.8	0.6	-4.7	·
Cc1ccc(-c2cccc(CN3CCN(C(C)C)C(CCO)C3)c2)o1 (configuration not stated)	-9.8	-21.0	·	5.6	5.8	43.0*
COc1ccc(S(=O)(=O)N(C)C[C@H]2Oc3ccc(NC(=O)Cc4ccccc4)cc3CC(=O)N([C@H](C)CO)C[C@@H]2C)cc1	·	·	-5.1[16.7 µM]	·	·	-0.2
Cc1cccc(NC(=O)C(=O)N/N=C/c2ccncc2)c1	19.7	24.7	·	2.5	2.6	43.5*
Cc1ccsc1/C=C1/NC(=O)N(Cc2ccc(F)cc2)C1=O	13.0	-19.8	·	4.9	2.6	43.2*
CCC(=O)N1CC2(CCN(Cc3ccc(F)cc3)CC2)c2c(n(C)c3cc(OC)ccc23)[C@H]1CO	·	·	·	·	·	0.2
Cc1cn(C2OC(COC(=O)c3ccccc3)C(O)C2Cl)c(=O)[nH]c1=O (configuration not stated)	4.0	-11.1	3.6	-4.7	0.3	43.0*
COCc1cc(C)nc(OCC(=O)N/N=C/c2ccc(OC)c(O)c2)c1C#N	-9.1	-5.7	·	3.5	1.3	44.2*
CC(C)NC(=O)Nc1ccc2c(c1)C(=O)N([C@@H](C)CO)C[C@@H](C)[C@H](CN(C)Cc1ccc(C(=O)O)cc1)OCCCC[C@H](C)O2	·	·	7.3[16.7 µM]	·	·	1.6*
Nc1nc(SCc2ccc(Br)cc2)[nH]c(=O)c1-c1ccccc1	5.0	8.3	-3.5	-25.0	0.0	43.1*
COc1ccc(NC(=O)Nc2ccc(CC(=O)O)cc2)cc1	11.9	-0.8	-7.4	18.4	1.0	43.1*
O=c1c(CN2CCN(c3ccccn3)CC2)coc2ccccc12	-1.6	-21.8	·	9.1	1.8	43.8*
Nc1nc(SCc2nc(-c3ccccc3)no2)[nH]c(=O)c1-c1ccccc1	10.9	-7.5	1.9	7.7	-0.9	0.0
C/C=C/c1ccc([C@@H]2[C@@H](CO)N3C(=O)CN(C(=O)Nc4ccc(F)cc4)C[C@@H]23)cc1	·	·	·	·	·	-0.3
C[C@@H]1CCCCO[C@H](CN(C)C(=O)c2ccccc2)[C@@H](C)CN([C@@H](C)CO)C(=O)c2cc(NS(=O)(=O)c3ccccc3)ccc2O1	·	·	-7.8[16.7 µM]	·	·	·
CCCN1C[C@@H](C)[C@@H](OC)CN(C)C(=O)c2ccc(NC(=O)c3ccccc3F)cc2OC[C@@H]1C	·	·	·	·	·	0.2
Cc1ccccc1NC(=O)c1ccc(NS(=O)(=O)c2cc(C(C)(C)C)cc(C)c2C)cc1	14.3	-13.1	320.8*	-13.6	-0.8	·
Cc1c(C(=O)NCc2cccc([N+](=O)[O-])c2)sc(=O)n1Cc1ccccc1F	·	19.2	·	·	·	0.0
COc1ccc(-c2nc(CSCC(=O)NCCCN3CCCC3=O)c(C)o2)cc1	10.2	-8.6	·	-9.2	-0.1	-0.2
SMILES	697 NFkB inh	NR2E3 ag-1	miR-122 sensor	Jurkat NFkB inh	NR2E3 ag-2	FGF22 binding
COc1ccc(NC(=O)Nc2cnccn2)c(OC)c1	5.7	-8.6	·	-17.4	-1.5	-0.1
CCN(CCCNC(=O)COc1cc(=O)n(CC)c2ccccc12)c1ccccc1	5.1	4.0	-10.7	2.1	-1.3	·
C[C@@H]1CN([C@H](C)CO)C(=O)c2cc(-c3cccnc3)cnc2O[C@H]1CN(C)C(=O)c1cccc(F)c1	·	·	-4.8[16.7 µM]	·	·	0.0
CCCC(=O)Nc1ccc2c(c1)OC[C@H](C)N(CC1CCOCC1)C[C@@H](C)[C@H](OC)CN(C)C2=O	·	·	·	·	·	-0.1
COc1ccc(CN2CCN(C(=O)c3ccccc3C(=O)c3ccccc3)CC2)cc1F	·	6.1	-6.2	·	·	44.0*
CO[C@@H]1CN(C)C(=O)c2cc(NC(=O)c3cccc(Oc4ccccc4)c3)ccc2OC[C@@H](C)NC[C@H]1C	·	·	-18.7[16.7 µM]	·	·	·
CCC(=O)N1CC[C@@H]2[C@@H](CO)Nc3ccc(-c4ccccc4)cc3[C@@H]21	·	·	-6.4[16.7 µM]	·	·	·
O=C(Oc1ccc(Cl)c2ccccc12)N1CCCCC1	-48.0	-42.8	-1.4	-31.8	2.0	·
CCC1C(c2ccccc2)N(C)C(c2ccccc2)CC1(O)c1ccccc1 (configuration not stated)	-1.1	-16.8	·	10.5	0.2	44.0*
C[C@@H]1CCCCO[C@H](CN(C)C(=O)Nc2ccc(F)cc2)[C@@H](C)CN([C@@H](C)CO)C(=O)c2cc(NC(=O)CCC(F)(F)F)ccc2O1	·	·	11.4[16.7 µM]	·	·	0.5
O=C(Nc1sc2c(c1C(=O)O)CCC2)c1ccco1	-1.6	-67.4	122.6*	-0.1	-0.9	·
C=C(C)c1cccc(C(C)(C)NC(=O)Nc2ccc(OC)cc2)c1	4.0	3.8	-3.9	18.6	7.3	43.4*
Nc1ccc(Cl)cc1C(=O)c1ccc[nH]1	·	-7.2	2.4	·	·	44.1*
COc1ccc(CN(C)C[C@H]2Oc3ccc(NC(=O)CCN4CCOCC4)cc3CC(=O)N([C@H](C)CO)C[C@@H]2C)cc1	·	·	·	·	·	0.0
C/C(=N/NC(=O)OC(C)(C)C)c1ccco1	-34.5	-49.3	·	-18.8	2.7	43.6*
CN(C)S(=O)(=O)c1cccc(NC(=O)CNc2cccc(S(=O)(=O)N3CCCCC3)c2)c1	·	-7.5	39.4	·	·	-0.4
COc1ccc(Cl)cc1NC(=O)CN(C)C(=O)c1ccc(N2CCCCC2)c([N+](=O)[O-])c1	10.4	40.4	·	-13.7	1.1	-0.2
CC(=O)c1cccc(NC(=O)CSc2n[nH]c(=O)n2C2CC2)c1	12.5	0.6	-4.2	16.4	·	43.1*
O=C(C[C@@H]1CC[C@H]2[C@@H](COC[C@@H](O)CN2C(=O)c2ccccc2F)O1)N1CCCCC1	·	·	6.4[16.7 µM]	·	·	0.1
C[C@H]1CN([C@@H](C)CO)C(=O)Cc2cc(NC(=O)Nc3ccccc3)ccc2O[C@H]1CN(C)S(=O)(=O)c1ccc(Cl)cc1	·	·	-7.9[16.7 µM]	·	·	·
C[C@@H]1CN([C@@H](C)CO)C(=O)c2cc(NS(=O)(=O)c3cccs3)ccc2O[C@@H]1CN(C)Cc1ccc(C(F)(F)F)cc1	·	·	6.0[16.7 µM]	·	·	0.2
COC(=O)C[C@@H]1CC[C@@H]2[C@@H](COc3ccc(NC(=O)c4ccccc4OC)cc3C(=O)N2C)O1	·	·	16.7[16.7 µM]	·	·	-0.2
C(=N\Nc1ncnc2nc[nH]c12)/c1cccs1	-39.9	-60.5	-3.5	-35.8	-5.5	43.3*
Cc1cc[n+](CC(=O)c2ccc3c(c2)OCCO3)cc1	-0.9	-5.4	3.1	-4.9	3.5	43.7*
